# Test results from article PMC7258337 (Nature metabolism, 2020).
# Assays:
# [1] = serum peptide content by GLP-1R and GcgR cAMP bioassay; type: in vivo, mouse; settings: 10 nmol/kg SC QD 7 d
# Method in brief: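 On day 7 they got a final dose and serum was taken at 0, 2, 6 or 16 h (n=4/timepoint). Apparent serum peptide concentration was estimated from cAMP accumulation in CHO K1 cells stably expressing human GLP1R or GcgR, by potency comparison.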
# [2] = test system: C57BL/6J mice fed AMLN diet; assay: sub-chronic dosing in C57Bl/6J AMLN NASH model; type: in vivo, mouse; settings: for weight loss from baseline: Cotadutide 10, Liraglutide 40 nmol/kg SC, OCA 70 μmol/kg PO, QD 6 weeks; for food intake within the first 4 days: same doses; for animals with reduced fibrosis / animals with reduced fibrosis (number of group): n=12; for mice in which NAS was reduced: vehicle controls 8%
# Method in brief: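 Male C57BL/6J mice, about 6 weeks old, were fed AMLN diet for 29 weeks (chow controls) before dosing for 6 weeks, n=12/group. Dosing: peptides SC once daily just before lights off; OCA oral. Every mouse got both an SC vehicle (phosphate/propylene glycol/PS-80, pH 7.5) and an oral vehicle (0.5% CMC). Body weight was recorded daily. ipGTT on day 28 after 4 h fast (1.5 g/kg glucose). Terminal blood and liver collected on day 42.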
# [3] = test system: non-cirrhotic, non-alcoholic steatohepatitis patients; settings: cited from earlier work
# [4] = test system: DIO C57Bl/6J Wild-type (WT) mice; assay: two-week treatment of DIO GLP-1R WT mice; type: in vivo, mouse
# Method in brief: (§1)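 Mice were made obese on diet for 8 weeks, then moved to 45% high-fat diet for 2 weeks. Body weight was tracked as % change, with cumulative food intake over days 1–4. Blood and tissues were taken 20 h after the final dose.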
# [5] = test system: DIO GLP-1R knock-out (KO) mice; assay: two-week treatment of DIO GLP-1R KO mice; type: in vivo, mouse
# Method in brief: as §1
# [6] = test system: C57Bl/6J diet induced obese (DIO) male mice; assay: time course study in DIO C57Bl/6J mice, 7 days dosing; type: in vivo, mouse
# Method in brief: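 On day 7 they were euthanized at time 0, or at 2, 6 or 16 h after a final dose (n=4/group/timepoint). Body weight was tracked as % change from baseline; blood glucose was measured.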
# C57Bl/6J DIO male mice = assay: hyperglycemic clamp and stable isotope infusions in DIO C57Bl6J; type: in vivo, mouse
# Method in brief: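 Twenty-week-old male C57Bl/6J DIO mice were kept on a shifted light cycle (lights on midnight to noon). Arterial and venous catheters were placed 5 days before a hyperglycemic clamp with […] glucose and water tracing.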
# [7] = test system: C57BL6J diet-induced NASH model; assay: six-week treatment of NASH C57Bl6/J mice; type: in vivo, mouse
# [8] = test system: primary murine hepatocytes; assay: de novo lipogenesis, 3H-acetate lipid incorporation; type: cell-based, mouse; settings: 100 nM; vs vehicle-treated controls
# Method in brief: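 Primary murine hepatocytes treated ex vivo with test compound at 100 nM. De novo lipogenesis was measured as ³H-acetate incorporation into lipid: lipids were extracted, and ³H in the lower phase was counted by scintillation. Values are relative to vehicle-treated controls. n=3–6 per treatment, n=9 vehicle.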
# [9] = test system: mouse primary hepatocytes; assay: mitophagosomes by live cell confocal microscopy; type: cell-based; settings: 100 nM, 2h
# Method in brief: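 Primary mouse hepatocytes were kept 1 h at 37°C/5% CO2, then 4 h in fresh isolation medium, then moved to serum-free low-glucose DMEM (10 mM lactate, 2 mM glutamine, 5 mM HEPES, 10 nM dexamethasone). Cells were used 18–24 h post-plating and given 100 nM test compound for 2 h. Live cells were stained with Mitotracker green plus Lysotracker deep red and imaged by confocal microscopy. Mitophagosomes were scored as Lysotracker puncta containing Mitotracker signal.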
# [10] = test system: primary mouse hepatocytes; assay: mRNA levels in primary mouse hepatocytes; type: cell-based; settings: 1, 10, 100 nM, 4h
# Method in brief: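 Primary mouse hepatocytes were exposed to test compound at 1, 10 or 100 nM for 4 h, and G6pc, Pck1 and Ppargc1a mRNA were measured. For Ppargc1a, the 100 nM condition was also combined with PKA inhibitor H89 at 10 μM. For G6pc and Pck1, it was combined with H89 at 2.5, 5 or 10 μM. n=3 biologically independent samples; one-way ANOVA with Dunnett post-hoc.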
# [11] = test system: primary human hepatocytes from normal or NASH donors; assay: PPARGC1A mRNA in primary human hepatocytes; type: cell-based; settings: 100 nM, 4 h; healthy and NASH donors
# Method in brief: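 Primary hepatocytes from normal or NASH human donors, exposed to test compound at 100 nM for 4 h; PPARGC1A transcript measured. n=3 biologically independent samples per group.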
# [12] = test system: primary mouse hepatocytes; assay: mitochondrial oxygen consumption; type: cell-based
# Method in brief: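 Seahorse XFe96 run on primary mouse hepatocytes at 7500 cells/well, recovered overnight, then treated 4 h with 100 nM test compound. Assay medium: DMEM with 5 mM glucose, 4 mM L-glutamine, 2 mM pyruvate, pH 7.4; 30 min CO₂-free preincubation. Stress test used 1 μM oligomycin, 0.5 μM FCCP and 5 μM antimycin A. Basal and maximal OCR normalized to citrate synthase activity. n=3; substrate oxidation n=2.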
# ob/ob AMLN NASH mice = assay: sub-chronic dosing in ob/ob AMLN NASH model; type: in vivo, mouse
compound,measurement,setting,value
"CCCCCCCCCCCCCCCC(=O)N[C@@H](CCC(=O)NCCCC[C@H](NC(=O)[C@H](C)NC(=O)[C@H](C)NC(=O)[C@H](CCC(N)=O)NC(=O)CNC(=O)[C@H](CCC(=O)O)NC(=O)[C@H](CC(C)C)NC(=O)[C@H](Cc1ccc(O)cc1)NC(=O)[C@H](CO)NC(=O)[C@H](CO)NC(=O)[C@@H](NC(=O)[C@H](CC(=O)O)NC(=O)[C@H](CO)NC(=O)[C@@H](NC(=O)[C@H](Cc1ccccc1)NC(=O)[C@@H](NC(=O)CNC(=O)[C@H](CCC(=O)O)NC(=O)[C@H](C)NC(=O)[C@@H](N)Cc1cnc[nH]1)[C@@H](C)O)[C@@H](C)O)C(C)C)C(=O)N[C@@H](CCC(=O)O)C(=O)N[C@@H](Cc1ccccc1)C(=O)N[C@H](C(=O)N[C@@H](C)C(=O)N[C@@H](Cc1c[nH]c2ccccc12)C(=O)N[C@@H](CC(C)C)C(=O)N[C@H](C(=O)N[C@@H](CCCNC(=N)N)C(=O)NCC(=O)N[C@@H](CCCNC(=N)N)C(=O)NCC(=O)O)C(C)C)[C@@H](C)CC)C(=O)O [Liraglutide, reference compound]","pharmacokinetics compared with Cotadutide, in words",[1],longer bioavailability
"CC[C@H]1[C@@H](O)[C@@H]2[C@H](CC[C@]3(C)[C@@H]([C@H](C)CCC(=O)O)CC[C@@H]23)[C@@]2(C)CC[C@@H](O)C[C@@H]12 [OCA, Obeticholic acid, reference compound]",weight loss from baseline,[2],~ 3%
same,plasma insulin at 15 min during the GTT,[2]; after 4 weeks of dosing,no effect
same,food intake within the first 4 days,[2],no effect
same,animals with reduced fibrosis,[2]; terminal vs pre-study biopsy,8.3%
same,animals with reduced fibrosis (number of group),[2]; terminal vs pre-study biopsy,1/12
same,liver mass,"[2]; terminal, vs vehicle",only reducing liver mass
same,mice in which NAS was reduced,[2],75%
same,"steatosis and inflammation scores and overall NAS, responders",[2]; vs vehicle,significantly more animals with lower steatosis and inflammation scores and overall NAS
same,patients with a reduction in NAS,[3]; placebo 12%,20%
same,patients with reduction in fibrosis stage,[3]; placebo 17%,35%
Cotadutide,body weight,"[4]; 10 nmol/kg SC QD 14 d (Liraglutide+g1437 5+5 nmol/kg), vs vehicle",significantly reduced
same,liver lipid content,"[4]; 10 nmol/kg SC QD 14 d, terminal",to a greater degree than Liraglutide alone
same,food intake,"[4]; 10 nmol/kg SC QD, first 4 days of dosing",significantly reduced
same,fasting glucose,"[4]; 10 nmol/kg SC QD, vs vehicle",lowered
same,body weight,[5]; 10 nmol/kg SC QD 14 d (Liraglutide+g1437 5+5 nmol/kg),not observed
same,food intake,[5]; first 4 days of dosing,but not in KO mice
same,liver glycogen,[6]; 0-16 h after final dose,rapidly depleted by 6h post Cotadutide but rebounded to normal at 16h
same,body weight,"[6]; 10 nmol/kg SC QD 7 d, vs vehicle",significant weight loss
same,blood glucose,"[6]; smaller study vehicle vs Cotadutide, 2h and 6h post dose",significantly lowered
same,serum concentration at 16h,[1],undetectable
same,time of highest serum concentration,"[1]; sampled 0, 2, 6, 16 h after final dose",highest at 2h and 6h
same,de novo lipogenesis during the clamp (palmitate and glyceride synthesis),C57Bl/6J DIO male mice; 10 nmol/kg SC QD 7 d,reduced
same,glycogen synthesis stimulated by hyperglycemia,C57Bl/6J DIO male mice; 10 nmol/kg SC QD 7 d,intact
same,hepatic (endogenous) glucose production during hyperglycemia,C57Bl/6J DIO male mice; 10 nmol/kg SC QD 7 d,suppressed
same,core hepatic glycogen,"C57Bl/6J DIO male mice; 10 nmol/kg SC QD 7 d, fasted",lower core glycogen levels
same,basal glucose production,"C57Bl/6J DIO male mice; fasted, basal state",increased basal glucose production
same,body weight,[7]; 10 nmol/kg SC QD 42 d,"reduced body weight similarly to Liraglutide+g1437, but more than either Liraglutide or g1437 alone"
same,glucose excursion in pyruvate tolerance test,"[7]; day 14, pyruvate 2g/kg",lower glucose excursion
same,plasma alanine aminotransferase (ALT),[7]; end of study,significantly reduced
same,hepatic glycogen,[7]; terminal,elevated only with Cotadutide treatment
same,liver triglycerides,[7]; terminal,reduced
same,fasted insulin,"[7]; vs vehicle, Liraglutide and Liraglutide+g1437",lower
same,de novo lipid synthesis,[8],reduce de novo lipid synthesis
same,mitochondrial number,[9],without altering mitochondrial number
same,mitophagosomes (mitochondria within lysosomes),[9]; vs vehicle,Increased number
same,G6pc and Pck1 mRNA,[10],induced
same,Ppargc1a mRNA,[10],equally increased
same,PPARGC1A transcript levels,[11],significantly increased
same,fuel preference,[12]; ex vivo treatment,no effect
same,basal and maximal respiration rates,"[12]; healthy mouse primary hepatocytes, 100 nM, 4h",increased basal and maximal respiration rates
same,basal and maximal respiratory rates (OCR),"[12]; hepatocytes from ob/ob NASH mice, 100 nM, 4h ex vivo",restored
same,weight loss from baseline,[2],~ 8%
same,glucose tolerance (ipGTT),[2]; after 4 weeks of dosing,significantly improved by Cotadutide more so than Liraglutide or OCA
same,plasma insulin at 15 min during the GTT,[2]; after 4 weeks of dosing,increased
same,food intake within the first 4 days,[2],reduced food intake
same,hepatic glycogen,[2]; terminal,increase in hepatic glycogen
same,animals with worsened fibrosis,[2]; terminal vs pre-study biopsy,no animals had worsened fibrosis
same,animals with reduced fibrosis,[2]; terminal vs pre-study biopsy,25%
same,animals with reduced fibrosis (number of group),[2]; terminal vs pre-study biopsy,3/12
same,liver mass,"[2]; terminal, vs vehicle",unchanged liver mass
same,plasma ALT,"[2]; terminal, vs vehicle",reduced ALT levels
same,mice in which NAS was reduced,[2],83%
same,"steatosis and inflammation scores and overall NAS, responders",[2]; vs vehicle,significantly more animals with lower steatosis and inflammation scores and overall NAS
same,weight loss from baseline,"ob/ob AMLN NASH mice; Cotadutide 30 nmol/kg, Liraglutide 40 nmol/kg SC QD 6 weeks",7-8%
same,plasma C3M and P4NP7S,ob/ob AMLN NASH mice; ELISA,only reduced in Cotadutide-treated mice
same,"resolution of fibrosis, mice",ob/ob AMLN NASH mice; n=7,resolved in all but one
same,lowering of collagen staining (Col1a1),ob/ob AMLN NASH mice; not statistically significant,~ 17%
same,"hepatic transcript levels of Col1a1, Col3a1, Timp1, Ccl2, and Cd68",ob/ob AMLN NASH mice; relative to AMLN vehicle,significantly reduced
same,"hepatic transcript levels of Mmp9, Il-1b and Tnf",ob/ob AMLN NASH mice; relative to AMLN vehicle,uniquely reducing
same,CD68 scoring (immune cell infiltration),ob/ob AMLN NASH mice; terminal,only reduced by Cotadutide treatment
same,NAS,ob/ob AMLN NASH mice; terminal,reduced
same,fibrosis stage,ob/ob AMLN NASH mice; terminal,improved only by Cotadutide treatment
same,hepatic lipid content,ob/ob AMLN NASH mice; terminal,more significant reduction in hepatic lipid content compared to Liraglutide and diet-switch
same,liver mass,ob/ob AMLN NASH mice; terminal,similarly reduced
same,"liver αSMA, PSR and hydroxyproline",ob/ob AMLN NASH mice; terminal,lowered
same,plasma ALT,ob/ob AMLN NASH mice; terminal,lowered
same,hepatic Ppargc1a mRNA,"ob/ob AMLN NASH mice; terminal, about 16h post last dose",restored mRNA levels to those of LFD control
same,hepatic DAGs and ceramides,ob/ob AMLN NASH mice; vs vehicle,only Cotadutide additionally reduced DAGs and ceramides
